Reference: article PMC6392825 (ChemistryOpen, 2019)
In brackets after ≈: the same amount, converted by molar mass.

Legend:
Caco‐2 [1] = test: Cytotoxicity, mitochondrial activity; assay type: cell-based; details: Homo sapiens, Caco-2, 72 h, read-out: IC50 MTT
Procedure, shortened: (§1)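 Seeded at 20000 cells/well in DMEM and grown 24 h at 37 °C, 10% CO2. Medium was then replaced with serum-free medium holding test compound (25 mM DMSO stock) at various concentrations for 72 h, in triplicate; doxorubicin was the positive control. MTT (5 mg/mL stock in PBS) added for 2 h, formazan dissolved in DMSO, A570. IC50 derived from % surviving cells, reported as mean ± SD combined with SRB data.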

HepG2 [2] = test: Intracellular ROS assay; assay type: cell-based; details: Homo sapiens, HepG2, read-out: Intracellular ROS, percentage compared to the untreated control cells (ROS/SRB)
Procedure, shortened: (§2)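 Cells seeded at 20000/well and grown 24 h at 37 °C, 10% CO2, then treated with test compound at 10 and 1 μM in serum-free medium. NAC and doxorubicin served as controls. After a PBS wash, cells were loaded with 20 μM DCFH-DA for 30 min, washed, and held 1 h in phenol red-free DMEM. Fluorescence read at ex 485/em 535 nm and normalized to SRB in the same well. Reported as % of untreated control, n ≥ 3, two-tailed t-test with unequal variances.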

HT‐29 [3] = test: Intracellular ROS assay; assay type: cell-based; details: Homo sapiens, HT-29, read-out: Intracellular ROS, percentage compared to the untreated control cells (ROS/SRB)
Procedure, shortened: as §2

Caco‐2 [4] = test: Cell growth inhibition, protein content; assay type: cell-based; details: Homo sapiens, Caco-2, 72 h, read-out: IC50 SRB
Procedure, shortened: (§3)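 Cell lines from ATCC, grown in DMEM+glutamax with 1% NEAA, 1% P/S and 10% FBS at 37 °C, 10% CO2. Seeded at 20000 cells/well for 24 h, then exposed to test compound (25 mM DMSO stock) for three days. Fixed with cold TCA for 1 h at 4 °C, stained 30 min with 0.4% SRB in 1% acetic acid, dissolved in 10 mM Tris, A490. Triplicate; IC50 given as mean ± SD combined with MTT data (n ≥ 3).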

EA.hy926 [5] = test: Cell growth inhibition, protein content; assay type: cell-based; details: Homo sapiens, EA.hy 926, 72 h, read-out: IC50 SRB
Procedure, shortened: as §3

HepG2 [6] = test: Cytotoxicity, mitochondrial activity; assay type: cell-based; details: Homo sapiens, HepG2, 72 h, read-out: IC50 MTT
Procedure, shortened: as §1

EA.hy926 [7] = test: Cytotoxicity, mitochondrial activity; assay type: cell-based; details: Homo sapiens, EA.hy 926, 72 h, read-out: IC50 MTT
Procedure, shortened: as §1

HepG2 [8] = test: Cell growth inhibition, protein content; assay type: cell-based; details: Homo sapiens, HepG2, 72 h, read-out: IC50 SRB
Procedure, shortened: as §3

HT‐29 [9] = test: Cytotoxicity, mitochondrial activity; assay type: cell-based; details: Homo sapiens, HT-29, 72 h, read-out: IC50 MTT
Procedure, shortened: as §1

[10] = Water solubility, shake flask method, 0.1 M phosphate buffer pH 6.8; assay type: physicochemical; details: 37 °C, pH 6.8, aqueous buffer, thermodynamic from solid
HT‐29 [11] = test: Cell growth inhibition, protein content; assay type: cell-based; details: Homo sapiens, HT-29, 72 h, read-out: IC50 SRB
Procedure, shortened: as §3

[12] = Chemical antioxidant capacity, FRAP assay
EA.hy926 [13] = test: Intracellular ROS assay; assay type: cell-based; details: Homo sapiens, EA.hy 926, read-out: Intracellular ROS, percentage compared to the untreated control cells (ROS/SRB)
Procedure, shortened: as §2

Caco‐2 [14] = test: Intracellular ROS assay; assay type: cell-based; details: for activity at 1 µM / activity at 10 µM: Homo sapiens, Caco-2, read-out: Intracellular ROS, percentage compared to the untreated control cells (ROS/SRB)
Procedure, shortened: as §2

| Structure (SMILES) | IC50 (Caco‐2 [1]) | activity at 1 µM (HepG2 [2]) | activity at 10 µM (HepG2 [2]) | activity at 1 µM (HT‐29 [3]) | activity at 10 µM (HT‐29 [3]) | IC50 (Caco‐2 [4]) | IC50 (EA.hy926 [5]) | IC50 (HepG2 [6]) | IC50 (EA.hy926 [7]) | IC50 (HepG2 [8]) | IC50 (HT‐29 [9]) | solubility at 90 min [10] | solubility at 24 h [10] | IC50 (HT‐29 [11]) | FRAP (Trolox equivalent per μM) [12] | FRAP (curcumin equivalent per μM) [12] | activity at 1 µM (EA.hy926 [13]) | activity at 10 µM (EA.hy926 [13]) | activity at 1 µM (Caco‐2 [14]) | activity at 10 µM (Caco‐2 [14]) | other results |
| --- | --- | --- | --- | --- | --- | --- | --- | --- | --- | --- | --- | --- | --- | --- | --- | --- | --- | --- | --- | --- | --- |
| O=C(/C=C(O)/C=C/c1ccccn1)/C=C/c1c[nH]c2ccccc12 [3 j, (1E,4Z,6E)‐5‐Hydroxy‐1‐(1H‐indol‐3‐yl)‐7‐(pyridin‐2‐yl)hepta‐1,4,6‐trien‐3‐one] | 35.5 ± 0.4 µM | 92.6 ± 6.5% | 96.6 ± 5.9% | 114 ± 15.5% | 102 ± 6.4% | 40.2 ± 1.9 µM | 3.7 ± 0.2 µM | 38.9 ± 0.8 µM | 1.4 ± 0.2 µM | 34 ± 2.8 µM | 33.8 ± 3.5 µM | 10.7 ± 0.4 µM (≈ 3.39 µg/mL) | 7.9 ± 0.2 µM (≈ 2.5 µg/mL) | 46 ± 3 µM | 0.16 Trolox equivalent per μM | 0.15 curcumin equivalent per μM | 90.8 ± 2.4% | 111 ± 3.5% | 98.2 ± 2.6% | 84.9 ± 7% |  |
| COc1cc(/C=C/C(=O)CC(=O)/C=C/c2ccc(O)c(OC)c2)ccc1O [Cur, curcumin, reference compound] | 47.6 ± 1.5 µM | 90.8 ± 12% | 101 ± 8.8% | 106 ± 8.4% | 86.5 ± 4.5% | 39.1 ± 0.1 µM | 58.4 ± 4.2 µM | 25.3 ± 0.9 µM | 46.8 ± 0.7 µM | 22.1 ± 2.6 µM | 43.4 ± 4.6 µM | 2.7 ± 0.1 µM (≈ 0.995 µg/mL) |  | 52.3 ± 3.8 µM | 1.00 Trolox equivalent per μM |  | 100 ± 7.7% | 97.6 ± 5.7% | 131 ± 3.6% | 115 ± 7.2% |  |
| O=C(/C=C(O)/C=C/c1ccc[nH]1)/C=C/c1c[nH]c2ccccc12 [3 l, (1E,4Z,6E)‐5‐Hydroxy‐1‐(1H‐indol‐3‐yl)‐7‐(1H‐pyrrol‐2‐yl)hepta‐1,4,6‐trien‐3‐one] | 6.5 ± 0.2 µM | 600 ± 61.8% | 998 ± 60.2% | 152 ± 8.8% | 558 ± 96.3% | 10.1 ± 0.5 µM | 4.2 ± 0.3 µM | 16.5 ± 0.4 µM | 3.3 ± 0.1 µM | 9.8 ± 0.3 µM | 10.5 ± 0.1 µM | 12.2 ± 0.3 µM (≈ 3.71 µg/mL) | 12 ± 0.7 µM (≈ 3.65 µg/mL) | 10 ± 0.1 µM | 0.29 Trolox equivalent per μM | 0.27 curcumin equivalent per μM | 438 ± 46.1% | 826 ± 22.7% | 410 ± 31.9% | 767.2 ± 4.1% |  |
| COc1cc(/C=C/C(=O)/C=C(O)/C=C/c2c[nH]c3ccccc23)ccc1O [3 g, (1E,4Z,6E)‐5‐Hydroxy‐1‐(4‐hydroxy‐3‐methoxyphenyl)‐7‐(1H‐indol‐3‐yl)hepta‐1,4,6‐trien‐3‐one] | 5.8 ± 0.3 µM | 111 ± 14.5% | 104 ± 12% | 85.7 ± 1.3% | 90.4 ± 5.1% | 37.9 ± 1.8 µM | 45.1 ± 2.6 µM | 19.5 ± 0.6 µM | 19 ± 0.4 µM | 13.5 ± 1.1 µM | 12.9 ± 0.9 µM | 7.6 ± 0.9 µM (≈ 2.75 µg/mL) | 13.2 ± 0.3 µM (≈ 4.77 µg/mL) | 40.5 ± 4.3 µM | 0.44 Trolox equivalent per μM | 0.42 curcumin equivalent per μM | 129 ± 9.2% | 92.7 ± 6.1% | 102 ± 11.3% | 111 ± 3.1% |  |
| COc1cc(/C=C/C(=O)/C=C(O)/C=C/c2ccnc3ccccc23)ccc1O [3 d, (1E,4Z,6E)‐5‐Hydroxy‐1‐(4‐hydroxy‐3‐methoxyphenyl)‐7‐(quinolin‐4‐yl)hepta‐1,4,6‐triene‐3‐one] | 46.3 ± 3.7 µM | 90.7 ± 7.4% | 99.6 ± 11.7% | 71.3 ± 4.9% | 96.9 ± 8% | 40.8 ± 1.6 µM | 60.2 ± 10.4 µM | 44.8 ± 5.5 µM | 42.3 ± 1.2 µM | 55.4 ± 0.3 µM | 47 ± 1 µM | 3.6 ± 1.1 µM (≈ 1.34 µg/mL) | 4.4 ± 1.3 µM (≈ 1.64 µg/mL) | 47.2 ± 2.2 µM | 0.20 Trolox equivalent per μM | 0.20 curcumin equivalent per μM | 95.6 ± 7% | 132 ± 6.5% | 94.2 ± 5% | 108 ± 4.4% |  |
| COc1cc(/C=C/C(=O)/C=C(O)/C=C/c2cccc3cnccc23)ccc1O [3 e, (1E,4Z,6E)‐5‐Hydroxy‐1‐(4‐hydroxy‐3‐methoxyphenyl)‐7‐(isoquinolin‐5‐yl)hepta‐1,4,6‐triene‐3‐one] | 6.9 ± 0.3 µM | 103 ± 5.1% | 96.7 ± 4.3% | 80.6 ± 4.8% | 67.6 ± 5.1% | 17.7 ± 3 µM | 16.2 ± 0.6 µM | 4.7 ± 0.2 µM | 5.2 ± 0.2 µM | 7.3 ± 0.3 µM | 1.3 ± 0.5 µM | 1.1 ± 0.2 µM (≈ 0.411 µg/mL) | 1.4 ± 0.2 µM (≈ 0.523 µg/mL) | 10.7 ± 1.6 µM | 0.21 Trolox equivalent per μM | 0.20 curcumin equivalent per μM | 96.3 ± 4.3% | 120 ± 4.4% | 92.8 ± 11.9% | 72.7 ± 5.1% | change of intracellular ROS in words (Caco‐2 [14]; Caco‐2, vs untreated control, 10 and 1 μM): significantly decreased ROS production |
